Measured values from different studies.
Compare with care: the assays were run in different laboratories.
Target: STE20/SPS1-related proline-alanine-rich protein kinase (STK39, Homo sapiens, UniProt Q9UEW8)

| SMILES | assay | setting | endpoint | value |
| --- | --- | --- | --- | --- |
| CNC(=O)Nc1ccc2c(c1)[C@@]1(CC2)OC(=O)N(CC(=O)N(Cc2ccc(F)cc2)[C@@H](C)C(F)(F)F)C1=O | cell-free assay, competition with immobilised ligand | 1 µM | remaining binding | 100% |
| COc1ccc(COc2ccc(Cc3cnc(N)nc3N)cc2OC)cc1 | cell-free assay | 0.5 µM | remaining signal | 87.6% |
| Cc1c(NC(=O)c2cc(C(N)=O)nc3cc(F)ccc23)c(C(F)(F)F)nn1Cc1ccc(C(C)(C)C)cc1 | cell-free assay, competition with immobilised ligand | 1 µM | remaining binding | 100% |
| O=C1Nc2ccc(Cl)cc2C1=Cc1cc(Cl)c(O)c(Cl)c1 | cell-free assay | 0.5 µM | remaining signal | 97% |
| CC(C)(C)c1nc2c(s1)c1nc(N)ncc1c1ccc(NS(=O)(=O)c3c(F)cccc3F)c(F)c12 | enzyme activity, inhibitor, radiometric | 1 µM | remaining activity | 92% |
| O=C(Nc1cnn(-c2csc(C(=O)NC3COC3)c2)c1)Nc1ccccc1Cl | enzyme activity, inhibitor | 5 µM | remaining activity | 87.5% |
| O=c1nc(-c2ccccn2)sc2ccccc12 | binding, competition with immobilised ligand | 1 µM | remaining binding | 100% |
| N#CCCc1ccc2c(c1)-c1[nH]c3ccc([N+](=O)[O-])cc3c1CC(=O)N2 | cell-free assay | 0.5 µM | remaining signal | 96.4% |
| Cc1ccc(C(=O)Nc2ccc(CN3CCN(C)CC3)c(C(F)(F)F)c2)cc1C#Cc1cnc2cccnn12 | enzyme activity, inhibitor | 23.5 nM | remaining activity | 85% |
| Cc1cc(-n2nc(Cc3cc(F)cc(C(F)(F)F)c3)nc2C)ccc1C(N)=O | cell-free assay, competition with immobilised ligand | 1 µM | remaining binding | 100% |
| Cn1cnc(Br)c1C1=CN(c2ncnc3[nH]cnc23)CCS1 | enzyme activity, inhibitor, radiometric | 50 nM | inhibition | 65.5% |
| Nc1ncnc2occ(-c3ccc(NC(=O)Nc4cc(C(F)(F)F)ccc4F)cc3)c12 | cell-free assay, inhibitor | 20 µM | remaining signal | 19% |
